This note sets out measurements from ChEMBL document CHEMBL1155343, “Discovery of N-(3-(morpholinomethyl)-phenyl)-amides as potent and selective CB2 agonists” (Bioorg Med Chem Lett, 2009).

What is called Ki is a dissociation constant, usually derived from enzyme kinetics or from competition with a known ligand. One may read the EC50 as the concentration that produces a half-maximal response.

Entries after “also recorded” stand apart in the source; their conditions may differ. Calls of active or inactive are those of the source. A value given as a limit tells only on which side of the number the result lay.

The target of one data set is Cannabinoid receptor 1 (Homo sapiens, UniProt P21554). The data set is described as follows: Displacement of [3H]CP-55940 from human CB1 receptor expressed in CHO cells. In kind it is cell-based. The procedure, abridged:
(§1)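 Ki values are geometric means of at least three separate determinations. Selectivity is expressed as the ratio of the CB1 Ki to the CB2 Ki.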
On the technique in general: Displacement assays read how much labelled ligand stays bound in the presence of the test substance.

Data set [1] concerns the target T1, Cannabinoid receptor 2 (Homo sapiens, UniProt P34972). The data set is described as follows: Displacement of [3H]CP-55940 from human CB2 receptor expressed in CHO cells. Format: cell-based. The procedure, abridged: as §1
For data set [2], the target named is T1, Cannabinoid receptor 2. The data set is described as follows: Agonist activity at human CB2 receptor expressed in CHO cells by [35S]GTPgammaS binding assay. In kind it is functional, cell-based. The gist of the method: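 [35S]GTPγS binding with membranes from transfected CHO cells expressing CB2. EC50 values are geometric means of at least three separate determinations.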
A general note: Binding of GTPγS marks nucleotide exchange on a G protein.

A short description of data set [3]: Metabolic stability in rat liver microsomes after 30 mins. Format: ADME, Microsome. The settings on record: read-out: Stability. The gist of the method:
(§2)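 Compounds incubated with liver microsomes for 30 min. Read-out is percent of parent compound remaining.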

The nature of data set [4]: Metabolic stability in human liver microsomes after 30 mins. The conditions noted are these: read-out: Stability. Format: ADME, Microsome. The gist of the method:
as §2
Background: Liver microsomes are vesicles of endoplasmic reticulum, rich in cytochrome P450 enzymes.

The species entered for the next data set is Homo sapiens. As to the kind of experiment: Selectivity ratio, Ki for human CB1 receptor to Ki for human CB2 receptor. The procedure, abridged: as §1
The subject of data set [5] is Mus musculus. The data set is described as follows: Toxicity in mouse hind paw incision model assessed as behavioral effects at 3 mg/kg, ip. Format: organism-based. More on the design: dose 3 mg/kg, route intraperitoneal. The conditions noted are these: in vivo.
Data set [6] relates to Mus musculus. The data set is described as follows: Antiallodynic activity in mouse hind paw incision model of post-operative pain assessed as hind paw withdrawal threshold at 10 mg/kg, ip. Format: functional, organism-based. More on the design: dose 10 mg/kg.
Data set [7] concerns Mus musculus. The data set is described as follows: Antiallodynic activity in mouse hind paw incision model of post-operative pain assessed as hind paw withdrawal threshold at 3 mg/kg, ip. Further details: dose 3 mg/kg. In kind it is functional, organism-based.
The subject of data set [8] is Mus musculus. The data set is described as follows: Antiallodynic activity in po dosed mouse hind paw incision model of post-operative pain assessed as hind paw withdrawal threshold. In kind it is functional, organism-based.
Data set [9] concerns Mus musculus. As to the kind of experiment: Toxicity in mouse hind paw incision model assessed as behavioral effects at 10 mg/kg, ip. More on the design: dose 10 mg/kg, route intraperitoneal. In kind it is organism-based. The conditions noted are these: in vivo.

T1 sequence (P34972 whole entry): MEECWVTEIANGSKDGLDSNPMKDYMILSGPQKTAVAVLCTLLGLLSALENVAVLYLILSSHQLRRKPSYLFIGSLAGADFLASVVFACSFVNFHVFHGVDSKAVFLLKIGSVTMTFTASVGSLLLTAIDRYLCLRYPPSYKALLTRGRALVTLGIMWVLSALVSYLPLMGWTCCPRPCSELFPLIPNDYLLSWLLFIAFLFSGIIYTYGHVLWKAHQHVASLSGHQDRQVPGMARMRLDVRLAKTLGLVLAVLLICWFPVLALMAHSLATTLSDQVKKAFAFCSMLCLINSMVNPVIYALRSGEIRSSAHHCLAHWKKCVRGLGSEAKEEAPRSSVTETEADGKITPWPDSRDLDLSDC
Chain of Cannabinoid receptor 1 (P21554 whole entry): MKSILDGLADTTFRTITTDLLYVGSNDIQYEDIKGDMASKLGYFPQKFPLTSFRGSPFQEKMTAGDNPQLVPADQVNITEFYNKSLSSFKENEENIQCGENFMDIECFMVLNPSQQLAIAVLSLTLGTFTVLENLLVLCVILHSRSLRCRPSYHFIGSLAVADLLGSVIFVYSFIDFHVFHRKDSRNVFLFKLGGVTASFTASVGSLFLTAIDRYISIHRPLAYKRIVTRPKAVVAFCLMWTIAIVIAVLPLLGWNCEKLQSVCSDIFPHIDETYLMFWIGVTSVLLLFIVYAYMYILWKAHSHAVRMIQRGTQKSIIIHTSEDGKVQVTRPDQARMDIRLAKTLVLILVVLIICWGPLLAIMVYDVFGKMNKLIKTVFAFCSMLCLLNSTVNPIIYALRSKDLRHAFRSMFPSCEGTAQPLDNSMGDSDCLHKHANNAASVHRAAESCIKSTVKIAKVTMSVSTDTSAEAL

On Cannabinoid receptor 1, `Cc1cc(C)c(NC(=O)C2CCCCC2C)cc1CN1CCOCC1` (configuration not stated) had an Activity of 14%. The molecule further yielded a Ki at Cannabinoid receptor 2 [1] of 440 nM. In addition, the response at Cannabinoid receptor 2 [2] was half-maximal at 590 nM (EC50). Further, the results for the remaining at 0.5 h in data set [3] and in data set [4] were 67% and 49%, respectively.
Molecule `CCC(C)(C)C(=O)Nc1cc(CN2CCOCC2)c(C)cc1C` came in with an Activity at Cannabinoid receptor 1 of 18%. In addition, at Cannabinoid receptor 2 [1], the Ki turned out to be 530 nM. At Cannabinoid receptor 2 [2], this molecule registered an EC50 of 500 nM. Also, the remaining at 0.5 h in data set [3] amounted to 42%; in data set [4], 61%.
With `CCC(C)(C)C(=O)Nc1ccc(C)c(CN2CCOCC2)c1`, the Activity on Cannabinoid receptor 1 came out at 4%. Moreover, the affinity at Cannabinoid receptor 2 [1], expressed as Ki, was 120 nM. In addition, at Cannabinoid receptor 2 [2], the EC50 came out at 110 nM. The remaining at 0.5 h in data set [3] turned out to be 29%; in [4], 56%.
Consider `Cc1cc(NC(=O)C2CCCCC2C)cc(CN2CCOCC2)c1C` (configuration not stated), for which the Ki on Cannabinoid receptor 1 turned out to be 540 nM; at Cannabinoid receptor 2 [1], 8.6 nM. Further, the response at Cannabinoid receptor 2 [2] was half-maximal at 21 nM (EC50). For the same molecule, the remaining at 0.5 h in data set [3] was 1%; in data set [4] it was 32%. Moreover, the Ratio Ki in the data set listed under Homo sapiens worked out at 63.
As to `CC(C(=O)Nc1ccc2c(c1)C(N1CCOCC1)CCC2)(C(F)(F)F)C(F)(F)F` (single isomer, unassigned), the Ki was found to be 1300 nM at Cannabinoid receptor 1 and 2.3 nM on Cannabinoid receptor 2 [1]. Further, on Cannabinoid receptor 2 [2], the response was half-maximal at 3.6 nM (EC50).
In the case of `Cc1ccc(NC(=O)C(C)(C(F)(F)F)C(F)(F)F)cc1CN1CCOCC1`, the values for the Ki at Cannabinoid receptor 1 and at Cannabinoid receptor 2 [1] were 6300 nM and 16 nM, respectively. Besides, at Cannabinoid receptor 2 [2], the EC50 amounted to 14 nM. The values for the remaining at 0.5 h in data set [3] and in [4] were 0.9% and 42%, respectively. In addition, in the data set filed under Homo sapiens, the Ratio Ki stood at 390.
In the case of `Cc1ccc(C(=O)NC2C(C)(C)[C@@H]3CC[C@@]2(C)C3)cc1CN1CCOCC1` (some centres not stated), the Ki at Cannabinoid receptor 1 came out at 1100 nM; on Cannabinoid receptor 2 [1] it was 19 nM. The molecule further came in with a concentration for a half-maximal effect (EC50) at Cannabinoid receptor 2 [2] of 42 nM. The Ratio Ki in the data set listed under Homo sapiens was 58.
`CCC(C)(C)C(=O)Nc1cc(CN2CCOCC2)c(C)cc1F` had an Activity at Cannabinoid receptor 1 of 10%. For the same molecule, at Cannabinoid receptor 2 [1], the Ki was found to be 120 nM. Also, on Cannabinoid receptor 2 [2], the concentration for a half-maximal effect (EC50) was found to be 200 nM. The figures for the remaining at 0.5 h in data set [3] and in [4] were 20% and 57%, respectively.
Consider `Cc1ccc(NC(=O)C2CCCCC2C)cc1CN1CCOCC1` (configuration not stated), for which the Ki on Cannabinoid receptor 1 amounted to 1600 nM; on Cannabinoid receptor 2 [1], 70 nM. This molecule also displayed an EC50 on Cannabinoid receptor 2 [2] of 76 nM. Also, the figures for the remaining at 0.5 h in data set [3] and in data set [4] were 2.2% and 38%, respectively. For the same molecule, the Ratio Ki in the data set listed under Homo sapiens amounted to 23.
Take `Cc1ccc(C(=O)NC2C(C)(C)[C@@H]3CC[C@@]2(C)C3)cc1CCCN1CCOCC1` (some centres not stated): the Ki was 2100 nM on Cannabinoid receptor 1 and 62 nM on Cannabinoid receptor 2 [1]. The same molecule yielded an EC50 at Cannabinoid receptor 2 [2] of 110 nM. Also, the Ratio Ki in the data set filed under Homo sapiens stood at 34.
For the molecule `CC(C(=O)Nc1ccc2c(c1)C(N1CCOCC1)CCC2)(C(F)(F)F)C(F)(F)F` (single isomer, unassigned; enantiomer 2), the Ki at Cannabinoid receptor 1 is more than 5000 nM; at Cannabinoid receptor 2 [1], 120 nM. The EC50 at Cannabinoid receptor 2 [2] was 72 nM.
For the molecule `Cc1ccc(C(=O)NC2C(C)(C)[C@@H]3CC[C@@]2(C)C3)cc1CCC(=O)N1CCOCC1` (some centres not stated), the Ki at Cannabinoid receptor 1 came to 1700 nM; on Cannabinoid receptor 2 [1], 83 nM. Moreover, in the data set listed under Homo sapiens, the Ratio Ki is 20.
Consider `Cc1c(CN2CCOCC2)cc(NC(=O)C2CCCCC2C)cc1C(F)(F)F` (configuration not stated), for which the Ki amounted to 110 nM on Cannabinoid receptor 1 and 17 nM on Cannabinoid receptor 2 [1]. On Cannabinoid receptor 2 [2], the EC50 was found to be 42 nM. The remaining at 0.5 h in data set [3] and in data set [4] was 2% each time. Moreover, the Ratio Ki in the data set listed under Homo sapiens came out at 6.5.
For `Cc1ccc(C(=O)NC2C(C)(C)[C@@H]3CC[C@@]2(C)C3)cc1N1CCOCC1` (some centres not stated), the figures for the Ki on Cannabinoid receptor 1 and on Cannabinoid receptor 2 [1] were 9000 nM and 300 nM, respectively. In addition, in the data set filed under Homo sapiens, the Ratio Ki was 30.
For `Cc1ccc(C(=O)NC2C(C)(C)[C@@H]3CC[C@@]2(C)C3)cc1S(=O)(=O)N1CCOCC1` (some centres not stated), the Ki came to 130 nM at Cannabinoid receptor 1 and 3.9 nM at Cannabinoid receptor 2 [1]. The molecule further registered an EC50 on Cannabinoid receptor 2 [2] of 6.6 nM. Also, in the data set filed under Homo sapiens, the Ratio Ki was found to be 31.
Turning to `CN1CC[C@]23c4c5ccc(O)c4O[C@H]2[C@@H](O)C=C[C@H]3[C@H]1C5` [MORPHINE], in the data set on Mus musculus [5], the Activity entry is on record as “Not Active”.
For the molecule `Cc1ccc(C(=O)NC2C(C)(C)[C@@H]3CC[C@@]2(C)C3)cc1C(=O)N1CCOCC1` (some centres not stated), the Ki was more than 5000 nM on Cannabinoid receptor 1 and 1200 nM on Cannabinoid receptor 2 [1]. In addition, the remaining at 0.5 h in [3] was found to be 26%.
Take `CC(C(=O)Nc1ccc2c(c1)C(N1CCOCC1)CCC2)(C(F)(F)F)C(F)(F)F` (stereo in doubt; 43): the inhibitory constant (Ki) on Cannabinoid receptor 1 was 3400 nM; on Cannabinoid receptor 2 [1], 10 nM. The same molecule came in with an EC50 at Cannabinoid receptor 2 [2] of 41 nM.
Regarding `Cc1ccc(C(=O)NC2C(C)(C)[C@@H]3CC[C@@]2(C)C3)cc1CCN1CCOCC1` (some centres not stated), the Ki at Cannabinoid receptor 1 was 1400 nM; on Cannabinoid receptor 2 [1], 45 nM. Besides, the EC50 at Cannabinoid receptor 2 [2] worked out at 64 nM. Moreover, the Ratio Ki in the data set listed under Homo sapiens was determined as 31.
For the molecule `Cc1cc(NC(=O)C(C)(C(F)(F)F)C(F)(F)F)cc(CN2CCOCC2)c1C`, the results for the Ki on Cannabinoid receptor 1 and on Cannabinoid receptor 2 [1] were 500 nM and 2.7 nM, respectively. Also, a half-maximal response on Cannabinoid receptor 2 [2] (EC50) required 5.5 nM. Also, the figures for the remaining at 0.5 h in data set [3] and in data set [4] were 3.1% and 31%, respectively. The outcome in the data set on Mus musculus [6] and in the data set with Mus musculus [7] was Active. For the same molecule, in the data set listed under Homo sapiens, the Ratio Ki came to 190. For the same molecule, the result in the data set with Mus musculus [8] was inactive. Further, in the data set with Mus musculus [9], the Activity result is given as “Non-toxic; also recorded: Not Active”.
`Cc1cc(F)c(NC(=O)C2CCCCC2C)cc1CN1CCOCC1` (configuration not stated): at Cannabinoid receptor 1, the Activity was 31%. Besides, the affinity at Cannabinoid receptor 2 [1] corresponds to a Ki of 37 nM. At Cannabinoid receptor 2 [2], this molecule had a concentration giving a half-maximal response (EC50) of 49 nM. The figures for the remaining at 0.5 h in data set [3] and in [4] were 15% and 36%, respectively.
For the molecule `Cc1ccc(C(=O)NC2C3(C)CCC(C3)C2(C)C)cc1CC(=O)N1CCOCC1` (configuration not stated), the inhibitory constant (Ki) on Cannabinoid receptor 1 is 3900 nM; on Cannabinoid receptor 2 [1] it was 700 nM. The Ratio Ki in the data set filed under Homo sapiens amounted to 5.6.
